The results in this text go back to ChEMBL document CHEMBL1833891, “New inhibitors of colony spreading in Bacillus subtilis and Bacillus anthracis” (Bioorg Med Chem Lett, 2011).

Assay [1] deals with Bacillus subtilis. The assay can be described thus: Antibacterial activity against Bacillus subtilis NCIB 3610 DS1677 harboring marker-less hag mutant assessed as inhibition of surface colony-spreading at 15 ug/ml after overnight incubation at 32 degree C relative to control. It counts as functional. Particulars: subsp. subtilis str. NCIB 3610 DS1677. The procedure, abridged:
(§1)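 DS1677 inoculated at the centre of Tryptic soy broth soft agar (7 g L⁻¹) containing compound, incubated, then average colony diameter measured. % inhibition of spreading is relative to a DMSO control. Duplicate or triplicate, with the assay repeated if replicates differed by >10% in diameter. NPG isomers at 30 µg mL⁻¹, other compounds at 15 µg mL⁻¹.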

Assay [2] concerns Bacillus subtilis. The assay can be described thus: Antibacterial activity against erythromycin-lincomycin resistant Bacillus subtilis NCIB 3610 DS64 harboring hag deletion mutant assessed as inhibition of surface colony-spreading at 75 ug/ml after 24 hrs relative to control. It counts as functional. Conditions: subsp. subtilis str. NCIB 3610 DS64. The procedure, abridged:
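hag mutant DS64 (MLS antibiotic marker) inoculated at the centre of MK agarose plates with or without 75 µg mL⁻¹ compound, grown 24 h at 37 °C. Surface film spreading scored against the untreated plate.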

Assay [3] relates to Bacillus anthracis. Kind of assay: Antibacterial activity against Bacillus anthracis Sterne assessed as inhibition of surface colony-spreading after overnight incubation. Type of assay: functional, organism-based.
Assay [4] has as its system Bacillus anthracis. The assay can be described thus: Antibacterial activity against Bacillus anthracis Sterne assessed as inhibition of surface colony-spreading at 75 ug after overnight incubation. Type of assay: functional, organism-based.
Assay [5] has as its system Bacillus subtilis. Kind of assay: Antibacterial activity against Bacillus subtilis NCIB 3610 DS1677 harboring marker-less hag mutant assessed as inhibition of surface colony-spreading at 30 ug/ml after overnight incubation at 32 degree C relative to control. Conditions: subsp. subtilis str. NCIB 3610 DS1677. It counts as functional. The procedure, abridged: as §1
Assay [6] relates to Proteus mirabilis. The assay can be described thus: Antibacterial activity against Proteus mirabilis 7002 assessed as inhibition of swarming by plate swarm assay. It counts as functional, organism-based. Summed up: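 Proteus plate swarm assay. Each compound at 75 µg mL⁻¹ in the plate, with swarming judged by visible effect.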
Assay [7] relates to Bacillus subtilis. Kind of assay: Antibacterial activity against Bacillus subtilis NCIB 3610 DS1677 harboring marker-less hag mutant assessed as inhibition of surface colony-spreading at 75 ug/ml after 24 hrs relative to control. Type of assay: functional. Conditions: subsp. subtilis str. NCIB 3610 DS1677. The procedure, abridged:
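Marker-less hag mutant DS1677 on MK agarose (semi-solid, complete defined nutrients) plates containing 75 µg mL⁻¹ compound in DMSO. Control plates contained 75 µg mL⁻¹ DMSO. Colony spreading compared with control.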

Assay [8] concerns Bacillus subtilis. The assay can be described thus: Antibacterial activity against Bacillus subtilis NCIB 3610 DS1677 harboring marker-less hag mutant assessed as inhibition of surface colony-spreading after 16 hrs relative to control. It counts as functional. Particulars: subsp. subtilis str. NCIB 3610 DS1677, 16 h. The procedure, abridged: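 B. subtilis hag deletion strain DS1677: 3 µL of an overnight LB culture spotted on Tryptic soy broth agar (7 g L⁻¹), dried 3–4 h, with graded inhibitor levels. Plates in duplicate, grown 16 h at 32 °C. IC50 derived from measured colony diameters.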

Activity calls are given as the source filed them. The calls are words filed in the database; no cut-off is given here.

As a reminder, the inhibition is how much of the control response was suppressed. Turning to `CS(=O)(=O)c1cccc(C(O)C(O)CO)c1` (mixture of isomers), the inhibition at 15 µg/mL in assay [1] turned out to be 10.5%. In the case of `O=[N+]([O-])c1ccc(C(O)C(O)CO)cc1` (stereo not given), in assay [2], the inhibition result is “Active”. Broadly, the IC50 is the concentration that gives 50% inhibition. Regarding `CS(=O)(=O)c1ccc([C@@H](O)[C@@H](O)CO)cc1`, in assay [3], the IC50 came to 12 µM. The inhibition at 15 µg/mL in assay [1] was 95.3%. Also, in assay [4], the inhibition result is “Active”.

For `CS(=O)(=O)Oc1ccc(C(O)C(O)CO)cc1` (mixture of isomers), the inhibition at 15 µg/mL in assay [1] turned out to be 11.5%. Regarding `C=C[C@H](O)c1ccc(S(C)(=O)=O)cc1`, in assay [1], the inhibition at 15 µg/mL turned out to be 21.3%. Consider `O=[N+]([O-])c1ccc([C@H](O)[C@H](O)CO)cc1`, for which the inhibition at 30 µg/mL in assay [5] came out at 1.5%. Further, the inhibition entry in assay [6] and in assay [7] was “inactive” in each case. As to `NS(=O)(=O)c1ccc(C(O)C(O)CO)cc1` (mixture of isomers), the inhibition at 15 µg/mL in assay [1] amounted to 4.5%. On the same count and under the same terms, to `CO[C@H](c1ccc(S(C)(=O)=O)cc1)[C@@H](O)CO` belongs 0%. Take `O=[N+]([O-])c1ccc([C@@H](O)[C@@H](O)CO)cc1`: the inhibition at 30 µg/mL in assay [5] came out at 24.8%. Further, the results for the concentration for half-maximal inhibition (IC50) in assay [3] and in assay [8] were above 150 µM and 122 µM, respectively. Moreover, the inhibition entry in assay [6] and in assay [7] was “Active” each time. With `CS(=O)(=O)c1ccc([C@@H](O)[C@H](O)CO)cc1`, the inhibition at 15 µg/mL in assay [1] came to 69.1%. The inhibition result in assay [4] was “Active”.

Consider `O=[N+]([O-])c1ccc([C@@H](O)[C@H](O)CO)cc1`, for which, in assay [5], the inhibition at 30 µg/mL amounted to 16.1%. Besides, in assay [6], the inhibition result is “Active”. Moreover, in assay [7], the inhibition entry was “inactive”.

As for `OCC(O)C(O)c1ccc(O)cc1` (mixture of isomers), the inhibition at 15 µg/mL in assay [1] was found to be 12.9%. As to `CS(=O)(=O)c1ccc([C@H](O)[C@@H](O)CO)cc1`, the inhibition at 15 µg/mL in assay [1] worked out at 0%.

Regarding `CS(=O)(=O)c1ccccc1[C@@H](O)[C@@H](O)CO`, the inhibition at 15 µg/mL in assay [1] is 0%.

`COC[C@H](O)[C@H](O)c1ccc(S(C)(=O)=O)cc1`: the inhibition at 15 µg/mL in assay [1] was 10.1%. The same measure, in the same setting: in the case of `COC(=O)c1ccc(C(O)C(O)CO)cc1` (mixture of isomers) it was 0%; in that of `OCC(O)C(O)c1ccccc1` (mixture of isomers), 12.9%. On the same count and under the same terms, in the case of `COC[C@H](OC)[C@H](OC)c1ccc(S(C)(=O)=O)cc1` it was 18.5%; in that of `COC[C@H](O)[C@H](OC)c1ccc(S(C)(=O)=O)cc1`, 0%. For `CSc1ccc(C(O)C(O)CO)cc1` (mixture of isomers), the inhibition at 15 µg/mL in assay [1] turned out to be 0%.

In the case of `CS(=O)(=O)c1ccc([C@H](O)[C@H](O)CO)cc1`, the inhibition at 15 µg/mL in assay [1] was 1.6%.

On to `O=[N+]([O-])c1ccc([C@H](O)[C@@H](O)CO)cc1`, for which the inhibition at 30 µg/mL in assay [5] is 0%. The inhibition result in assay [6] and in assay [7] was “inactive” throughout.
